Data reported in article PMC5974556 (ChemistryOpen, 2018).
Values after ≈ are worked out from the molar mass of the structure shown. Marks after values point to notes of the source that are not given here.

What was measured:
HT‐29 cells [1] = test: Mitochondria activity; format: cell-based; conditions: Homo sapiens, HT-29, 72 h, read-out: HT‐29 IC50 MTT
How it was run: (§1)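 Cells kept in DMEM+glutamax with 1% NEAA, 1% P/S and 10% FBS at 37 °C, 10% CO2. Seeded 2×10^4 per well for 24 h, then exposed 72 h to test compound at various concentrations in serum-free medium, in triplicate. MTT (5 mg/mL in PBS) added for 2 h, formazan dissolved in DMSO, read at 570 nm. IC50 from % survival; doxorubicin control; MTT and SRB data pooled, mean ± SD, n≥6.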

EA.hy926 cells [2] = test: Mitochondria activity; format: cell-based; conditions: Homo sapiens, EA.hy 926, 72 h, read-out: EA.hy926 IC50 MTT
How it was run: as §1

Caco‐2 cells [3] = test: Mitochondria activity; format: cell-based; conditions: Homo sapiens, Caco-2, 72 h, read-out: Caco‐2 IC50 MTT
How it was run: as §1

HepG2 cells [4] = test: Mitochondria activity; format: cell-based; conditions: Homo sapiens, HepG2, 72 h, read-out: HepG2 IC50 MTT
How it was run: as §1

Caco‐2 cells [5] = test: Intracellular ROS; format: cell-based, human; conditions: protein content normalization, mean±SD, n≥3
How it was run: (§2)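 Cells grown in DMEM+glutamax with 1% NEAA, 1% P/S and 10% FBS at 37 °C, 10% CO2. Seeded at 2×10^4 cells/well for 24 h, then confluent cells were exposed to test compound at 1 or 10 µM in serum-free medium, with NAC as control. Cells were washed, loaded with DCFH-DA for 30 min, then kept 1 h in phenol red-free DMEM. Fluorescence read at ex 485/em 535 nm, normalised to same-well SRB protein (490 nm) and given as % of untreated cells. Mean ± SD, n≥3; two-tailed t-test with unequal variances.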

HT‐29 cells [6] = test: Protein content; format: cell-based; conditions: Homo sapiens, HT-29, 72 h, read-out: HT‐29 IC50 SRB
How it was run: (§3)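 Seeded 2×10^4 cells per well for 24 h, then treated with or without test compound for three days, in triplicate. Fixed with 50% TCA for 1 h at 4 °C, washed and dried. Stained 30 min at 4 °C with 0.4% sulforhodamine B in 1% acetic acid, rinsed with 1% acetic acid. Dye redissolved in Tris buffer, absorbance read at 490 nm. Doxorubicin control; MTT and SRB data pooled, mean ± SD, n≥6.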

EA.hy926 cells [7] = test: Protein content; format: cell-based; conditions: Homo sapiens, EA.hy 926, 72 h, read-out: EA.hy926 IC50 SRB
How it was run: as §3

HepG2 cells [8] = test: Protein content; format: cell-based; conditions: Homo sapiens, HepG2, 72 h, read-out: HepG2 IC50 SRB
How it was run: as §3

EA.hy926 cells [9] = test: Intracellular ROS; format: cell-based; conditions: Homo sapiens; for activity at 1 µM: EA.hy 926, read-out: Intracellular ROS, percentage compared to the untreated control cells (ROS/SRB), EA.hy926, 1 μM; for activity at 10 µM: EA.hy 926, read-out: Intracellular ROS, percentage compared to the untreated control cells (ROS/SRB), EA.hy926, 10 μM
How it was run: as §2

[10] = Water solubility, shake flask method in 0.1 M phosphate buffer pH 6.8; format: physicochemical; conditions: 37 °C, pH 6.8, aqueous buffer, thermodynamic from solid
How it was run: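 Excess solid added to 1 mL sodium phosphate buffer, pH 6.8. Two conditions: 90 min sonication at 37 °C, or 30 min sonication at 37 °C, 23 h shaking at 300 rpm, then 30 min sonication. Centrifuged 14000 rpm for 5 min, filtered (0.2 µm) at 37 °C and diluted in DMSO. Quantified by LC at maximum absorbance against standard curves; independent triplicates.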

HepG2 cells [11] = test: Intracellular ROS; format: cell-based; conditions: Homo sapiens; for activity at 1 µM: HepG2, read-out: Intracellular ROS, percentage compared to the untreated control cells (ROS/SRB), HepG2, 1 μM; for activity at 10 µM: HepG2, read-out: Intracellular ROS, percentage compared to the untreated control cells (ROS/SRB), HepG2, 10 μM
How it was run: as §2

HT‐29 cells [12] = test: Intracellular ROS; format: cell-based; conditions: Homo sapiens; for activity at 1 µM: HT-29, read-out: Intracellular ROS, percentage compared to the untreated control cells (ROS/SRB), HT‐29, 1 μM; for activity at 10 µM: HT-29, read-out: Intracellular ROS, percentage compared to the untreated control cells (ROS/SRB), HT‐29, 10 μM
How it was run: as §2

[13] = Ferric reducing antioxidant power; conditions: chemical antioxidant capacity, n=3
How it was run: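 FRAP reagent made from acetate buffer, TPTZ in ethanol and FeCl3·6H2O in dilute HCl, mixed 10:1:1, with TPTZ and iron solutions fresh daily. Sample mixed with reagent 1:9, absorbance read at 593 nm after 4 min. Values expressed as Trolox equivalents by linear regression on a Trolox standard curve; α-tocopherol positive control.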

Caco‐2 cells [14] = test: Protein content; format: cell-based; conditions: Homo sapiens, Caco-2, 72 h, read-out: Caco‐2 IC50 SRB
How it was run: as §3

IC50 (Caco‐2 cells [3]) [µM] | IC50 (HepG2 cells [4]) [µM] | Intracellular ROS, percentage compared to the untreated control cells (ROS/SRB), Caco‐2, 1 μM (Caco‐2 cells [5]) | Intracellular ROS, percentage compared to the untreated control cells (ROS/SRB), Caco‐2, 10 μM (Caco‐2 cells [5]) | IC50 (HepG2 cells [8]) [µM] | solubility at 90 min [10] [µM] | solubility at 24 h [10] [µM] | IC50 (Caco‐2 cells [14]) [µM] | SMILES | IC50 (HT‐29 cells [1]) [µM] | IC50 (EA.hy926 cells [2]) [µM] | IC50 (HT‐29 cells [6]) [µM] | IC50 (EA.hy926 cells [7]) [µM] | activity at 1 µM (EA.hy926 cells [9]) [%] | activity at 10 µM (EA.hy926 cells [9]) [%] | activity at 1 µM (HepG2 cells [11]) [%] | activity at 10 µM (HepG2 cells [11]) [%] | activity at 1 µM (HT‐29 cells [12]) [%] | activity at 10 µM (HT‐29 cells [12]) [%] | FRAP [13] [Trolox equiv per μM]
28.5 ± 3.5 | > 75 | 101.5±9.2% | 110.6±5.3^[b] % | > 75 | 897.4 ± 1.1 (≈ 314 µg/mL) | 2310 ± 90 (≈ 808 µg/mL) | 36 ± 0.1 | COCCCNC(=C\C(=O)/C=C/c1cccnc1)/C=C/c1cccnc1 [5 d, (1E,4Z,6E)‐5‐(3‐Methoxypropylamino)‐1,7‐di(pyridin‐3‐yl)hepta‐1,4,6‐trien‐3‐one] | 59.6 ± 7.7 | 70.6 ± 2.5 | 51.5 ± 6.1 | 72.7 ± 3.7 | 102 ± 5.8 | 98.3 ± 2 | 92.3 ± 4.6 | 89.4 ± 3.1 | 102 ± 19.4 | 95.1 ± 14 | 0.01
> 75 | > 75 | 111.4±8.9% | 118.6±2.8^[c] % | > 75 | 4350 ± 260 (≈ 1400 µg/mL) | 4850 ± 140 (≈ 1560 µg/mL) | > 75 | O=C(/C=C(/C=C/c1cccnc1)NCCO)/C=C/c1cccnc1 [5 e, (1E,4Z,6E)‐5‐(2‐Hydroxyethylamino)‐1,7‐di(pyridin‐3‐yl)hepta‐1,4,6‐trien‐3‐one] | > 75 | > 75 | > 75 | > 75 | 102 ± 1.6 | 115 ± 7.6 | 88.6 ± 15.2 | 92.1 ± 5.1 | 93.9 ± 5.5 | 110 ± 3.7 | 0.04
> 75 | > 75 | 102.5±2.3% | 115.4±8.5% | > 75 | 1470 ± 24 (≈ 494 µg/mL) | 4270 ± 332 (≈ 1430 µg/mL) | > 75 | O=C(/C=C(/C=C/c1cccnc1)NCCCO)/C=C/c1cccnc1 [5 f, (1E,4Z,6E)‐5‐(3‐Hydroxypropylamino)‐1,7‐di(pyridin‐3‐yl)hepta‐1,4,6‐trien‐3‐one] | > 75 | > 75 | > 75 | > 75 | 88.7 ± 1.6 | 102 ± 1.6 | 84.8 ± 2.5 | 74.4 ± 3.2 | 95.4 ± 1.7 | 96 ± 12.7 | 0.04
> 75 | > 75 | 90.8±6.3% | 89.9±3.4% | > 75 | 1280 ± 61.2 (≈ 448 µg/mL) | 2980 ± 166 (≈ 1040 µg/mL) | > 75 | COCCCN1C(/C=C/c2cccnc2)=CC(=O)CC1c1cccnc1 (stereo not shown) [6 d, (E)‐1‐(3‐Methoxypropyl)‐2‐(pyridin‐3‐yl)‐6‐[2‐(pyridin‐3‐yl)vinyl]‐2,3‐dihydropyridin‐4(1H)‐one] | > 75 | > 75 | > 75 | > 75 | 95.2 ± 5 | 98.3 ± 5.3 | 85.6 ± 8.9 | 95.7 ± 10 | 83.4 ± 5.6 | 88.4 ± 4.1 | 0.00
> 75 | > 75 | 100.5±2.4% |  | > 75 | 2460 ± 57.2 (≈ 826 µg/mL) | 5000 ± 137 (≈ 1680 µg/mL) | > 75 | O=C1C=C(/C=C/c2cccnc2)N(CCCO)C(c2cccnc2)C1 (stereo not shown) [6 f, (E)‐1‐(3‐Hydroxypropyl)‐2‐(pyridin‐3‐yl)‐6‐[2‐(pyridin‐3‐yl)vinyl]‐2,3‐dihydropyridin‐4(1H)‐one] | > 75 | > 75 | > 75 | > 75 | 101 ± 1.3 | 106 ± 9.9 | 88.8 ± 10.4 | 106 ± 13.1 | 111 ± 8.1 | 106 ± 4.1 | 0.00
3.3 ± 0.3 | 10 ± 1.7 | 95.7±7.3% | 110.3±6.5^[b] % | 10.4 ± 1.5 | 19 ± 0.2 (≈ 6.73 µg/mL) | 11.1 ± 0.1 (≈ 3.93 µg/mL) | 2.1 ± 0.6 | O=C(/C=C(O)/C=C/c1c[nH]c2ccccc12)/C=C/c1c[nH]c2ccccc12 [compound 3, (1E,4Z,6E)‐5‐Hydroxy‐1,7‐di(1H‐indol‐3‐yl)hepta‐1,4,6‐trien‐3‐one] | 11.5 ± 6.7 | 11.7 ± 4.6 | 15.3 ± 6.6 | 15.2 ± 5.9 | 111 ± 7.5 | 218 ± 20.3 | 129 ± 8 | 382 ± 34 | 141 ± 21.3 | 125 ± 12 | 0.27
7.5 ± 1.6 | 8.2 ± 0.9 | 110.2±9.5^[b] % | 124.3±8.7^[c] % | 9.8 ± 1.5 | 84.8 ± 2.8 (≈ 21.6 µg/mL) | 74.2 ± 1.3 (≈ 18.9 µg/mL) | 9.7 ± 0.6 | O=C(/C=C(O)/C=C/c1ccc[nH]1)/C=C/c1ccc[nH]1 [compound 4, (1E,4Z,6E)‐5‐Hydroxy‐1,7‐di(1H‐pyrrol‐2‐yl)hepta‐1,4,6‐trien‐3‐one] | 8.9 ± 0.5 | 8.3 ± 0.9 | 9.6 ± 0.5 | 9 ± 2.2 | 295 ± 38.5 | 165 ± 18.9 | 75.6 ± 14.6 | 121 ± 26.1 | 105 ± 6.3 | 121 ± 8.7 | 0.79
28 ± 6.4 | 20.3 ± 4.1 | 96.7±5.8% | 95.8±2.5% | 21.3 ± 4 | 2.9 ± 0.3 (≈ 1.07 µg/mL) | 2.6 (≈ 0.958 µg/mL) | 33.1 ± 4.5 | COc1cc(/C=C/C(=O)CC(=O)/C=C/c2ccc(O)c(OC)c2)ccc1O [curcumin, reference compound] | 23.4 ± 5.1 | 20 ± 5.9 | 20.3 ± 1.1 | 34.7 ± 10.5 | 99.9 ± 6.4 | 104 ± 7.6 | 95.9 ± 13.8 | 84.2 ± 8.1 | 92.8 ± 5.8 | 90.2 ± 6.1 | 1.11
